# Screening results from PubChem.
# Hits are enriched below; roughly 2.1% of the tested compounds scored in any of these assays.
# UCH37 inh: human UCH37 deubiquitinating enzyme inhibition; purified proteasome/UCH37, Ub-AMC cleavage fluorescence; inhibition, % (concentration not given with the values); hit rate 0.33% among 330,000;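 active means mean inhibition over replicate wells above about 20%, limit read from the data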;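 further: 0% = compound-free wells with enzyme and 100% = wells lacking proteasome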
# Target sequence (Q9Y5K5 whole entry, looked up): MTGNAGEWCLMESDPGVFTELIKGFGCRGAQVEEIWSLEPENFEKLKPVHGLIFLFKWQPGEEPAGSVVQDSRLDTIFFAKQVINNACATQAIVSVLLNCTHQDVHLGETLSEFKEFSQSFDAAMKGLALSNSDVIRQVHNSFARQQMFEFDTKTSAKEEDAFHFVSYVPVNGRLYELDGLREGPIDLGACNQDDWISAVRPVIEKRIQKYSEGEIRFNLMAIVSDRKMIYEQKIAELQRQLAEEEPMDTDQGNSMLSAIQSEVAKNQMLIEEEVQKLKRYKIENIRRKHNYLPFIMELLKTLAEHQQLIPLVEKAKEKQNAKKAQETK
#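 Signal – fluorescence, ex 355 nm, em 460 nm · System – Proteasome-bound UCH37 · Input – 0.15 nM proteasome as dispensed · Timing – 30 min preincubation with enzyme, 25 min cleavage at room temperature · Read-out basis – percent inhibition of cleavage signal versus uninhibited and no-proteasome wells · Medium – Tris-HCl pH 7.4 with ATP-MgCl2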
# Mot1-301 SUMO: blocks SUMOylation pathway, rescuing yeast Mot1-301 growth. AID 2716. growth rescue, % at 18.8 µM. hit rate 1% among 320,000. S. cerevisiae Mot1-301 growth rescue, ATP luminescence, 38.5C; percent above DMSO median, 100 means doubled;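 active means every valid replicate shows activation above 250% relative to neutral control wells; inactive means the rest, any valid replicate at or below 250%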;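 further: OY570 slx delta 5 strain wells were the positive control but not used for scaling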
# RTF Ca sens inh: cardiac RTF calcium desensitization | P19429+P45379 | hit rate 0.12% among 340,000 | inhibition, % at 7.15 µM | IANBD-labeled cardiac RTF, Ca2+ fluorescence;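 active means inhibition above the mean inhibition of all tested compounds plus 3 SD, cut at about 17% in these data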;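 further: assay run at fixed EC70 calcium of 1.6 mM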
# ARNT-TACC3 inh: disrupts binding between human ARNT and TACC3; AlphaScreen His-ARNT PAS-B/GST-TACC3 binding, luminescence; TACC3 fragment carries E629A point mutation; inhibition, % at 9.99 µM; hit rate 0.66% among 390,000;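 active means mean inhibition of replicates at least 50% and at least half of replicates each reaching 50%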;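 further: 0% = complete ARNT plus TACC3 wells and 100% = ARNT alone without TACC3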
# cardiac RTF act: increases calcium sensitivity of human cardiac regulated thin filaments; P19429+P45379; IANBD-labeled TnC RTF fluorescence at EC20 calcium; 0% EC20 calcium, 100% full calcium; activation, % at 7.2 µM; hit rate 0.24% among 340,000; AID 493008;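 active means activation above the mean over all tested compounds plus 3 SD, cut at about 30% in these data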;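 further: rise in fluorescence read as greater calcium sensitivity of cardiac thin filaments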
# Efflux pump mplx: blocks antifungal efflux pumps in multiplex yeast assay | S. cerevisiae Candida pump triplex, Nile Red efflux | inhibition, % at 10 µM | hit rate 0.44% among 330,000 | AID 485275;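 active means plate passing quality check with inhibition over a set limit, or well fluorescence over plate mean plus 4 SD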;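 further: Nile Red retained in pooled yeast measured as flow cytometry median fluorescence; 0% = buffer negative control and 100% = Enniatin B positive control; higher means more Nile Red kept so more efflux inhibition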
# Yeast Mot1 SUMO: yeast SUMO pathway inhibition in dose response. shares compounds with Mot1-301 SUMO. S. cerevisiae Mot1-301 galactose growth, ATP luminescence, 24 h; -100 = growth of slx-deleted rescue strain. growth activity, percent, % at 42 µM. 2,300 tested, under 10 active. AID 493004;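 active means Signal drops as the depositor expects, and the fitted half-maximal dose is no more than ten times the top valid tested dose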;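 further: more negative values mean stronger growth rescue toward the control strain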
# Cmpd fluor yeast: flagged as fluorescent in efflux inhibitor counter-screen. hit rate 4% among 1,700. fluorescence ratio to DMSO, % at 10 µM. AID 588517. shares compounds with Efflux pump mplx. S. cerevisiae AD/pABC3, compound fluorescence, flow cytometry;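 active means fluorescence ratio to DMSO above its plate's cutoff, the plate mean ratio plus 5 SD, cut at about 210% in these data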;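 further: unstained yeast with no Nile Red so the signal is compound autofluorescence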
# Mdr1 pump inh: Candida Mdr1 efflux pump inhibition; shares compounds with Efflux pump mplx; S. cerevisiae AD/CaMDR1, Nile Red efflux, flow cytometry; inhibition, % at 10 µM; hit rate 1% among 1,700; in the data active means inhibition above about 26%;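 further: 0% = DMSO vehicle and 100% = reference inhibitor; higher means more Nile Red retained so more efflux inhibition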
# Cdr2 pump inh: Candida Cdr2 efflux pump inhibition. shares compounds with Efflux pump mplx. S. cerevisiae AD/CaCDR2, Nile Red retention, flow cytometry. Nile Red retention ratio vs DMSO, % at 10 µM. hit rate 4% among 1,700. AID 588520; in the data active means Nile Red retention ratio vs DMSO above about 190%;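 further: higher ratio means more blocking of Cdr2 efflux of the dye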
# Cdr1 pump inh: Candida Cdr1 efflux pump inhibition; shares compounds with Efflux pump mplx; S. cerevisiae AD/CaCDR1, Nile Red efflux, flow cytometry; inhibition, % at 10 µM; hit rate 1% among 1,700; AID 588522;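 active means inhibition above the screen-wide mean plus twice its standard deviation, cut at about 32% in these data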
# RTF Ca inh conf: confirmation of inhibitors of cardiac thin filament calcium sensitivity. AID 504635. shares compounds with RTF Ca sens inh. reconstituted cardiac thin filaments, calcium sensitivity fluorescence. hit rate 8% among 360. inhibition, % at 7.15 µM; in the data active means inhibition above about 18%
# The depositor's hits bear a star; . = no result shown; + = active, no number; ! = not confirmed by another sample.
SMILES,UCH37 inh,Mot1-301 SUMO,RTF Ca sens inh,ARNT-TACC3 inh,cardiac RTF act,Efflux pump mplx,others
Cc1cccc(CN(C)C)c1OC(=O)N(C)C,5,-8,34*,-1,1,0,RTF Ca inh conf=1
COC(=O)C1C2c3ccccc3OC1(C)N=c1sc(=Cc3cn(C)nc3C)c(=O)n12 (stereo not given),2,.,.,.,.,.,
CCOc1ccc(N2C(=O)/C(=C/c3ccc(C)o3)C(=O)NC2=S)cc1,6,15,-1,7,6,0.9*,Cmpd fluor yeast=100;Mdr1 pump inh=0;Cdr2 pump inh=89;Cdr1 pump inh=0
CC(C)(C)c1o[nH]c(=O)c1CC(N)C(=O)O (stereo not given),1,27,21*,-4,2,0,RTF Ca inh conf=-5
CCOC(=O)[C@@H]1[C@@H]2NC(=O)N(C)[C@@]1(C)Oc1ccccc12,.,.,.,-3,.,.,
C[N+]12CCC(CC1)C(=C(c1ccccc1)c1ccccc1)C2,0,-4,19*,0,0,1,RTF Ca inh conf=-2
O=C(Cc1ccccc1)N1C[C@H]2[C@@H](c3ccccc31)[C@H](CO)N2Cc1ccccc1,.,.,.,-7,.,.,
CCC(=NCc1cccnc1)c1c(O)n(-c2ccccc2C)c(=O)[nH]c1=O,6,-5,-1,1,-2,0,
COC(=O)C1=C(c2cccc(C#N)c2)C[C@@H]2CC[C@H]1N2C(=O)NCCOc1ccccc1,0,0,-3,-1,10,0,
O=[N+]([O-])c1ccc(N2CCCC2)c(F)c1Br,3,-6,-26,.,0,0,
Cc1nc2ccccc2c(=O)n1-c1cc(F)ccc1F,1,-20,28*,-11,0,0,RTF Ca inh conf=-3
CN1C(=O)C(=Cc2cn(CC(=O)N3CCCC3)c3ccccc23)C(=O)N(C)C1=O,2,+,0,-4,-4,0,Yeast Mot1 SUMO=1
CC(=NCc1cccnc1)c1c(O)n(-c2ccccc2C)c(=O)[nH]c1=O,7,-3,-8,0,7,1.8*,Cmpd fluor yeast=103;Mdr1 pump inh=0;Cdr2 pump inh=133;Cdr1 pump inh=0
O=C(Nc1c(F)cc(F)cc1F)c1cccn(Cc2ccccc2)c1=O,1,-16,9,4,0,0.8*,Cmpd fluor yeast=102;Mdr1 pump inh=0;Cdr2 pump inh=100;Cdr1 pump inh=0
CC[C@H](C)C=C(C)/C=C/C1=CC2=C(Cl)C(=O)[C@@](C)(OC(C)=O)C(=O)C2=CO1,20,.,.,.,.,.,
CC12CC3CC(C)(C1)CC(N)(C3)C2,1,-12,17*!,-6,0,0,RTF Ca inh conf=-2
COC(=O)[C@@H]1[C@@H](CO)[C@@H]2Cn3c(ccc(C4=CCCC4)c3=O)[C@H]1N2CC1CCCCC1,.,.,.,4,.,.,
CN1/C(=C\C=C\C2=[N+](C)c3ccc4ccccc4c3C2(C)C)C(C)(C)c2ccccc21,.,129,.,.,.,106*,
COC(=O)[C@@H]1[C@@H](CO)[C@@H]2Cn3c(cccc3=O)[C@H]1N2Cc1nccs1,.,.,.,2,.,.,
O=C(c1ccccc1)C(CN1CCCC1)c1ccccc1 (stereo not given),0,560*,0,-2,0,0,Yeast Mot1 SUMO=-1
Oc1ccc2c3c1O[C@H]1c4oc5ccccc5c4C[C@@]4(O)[C@@H](C2)N(CC2CC2)CC[C@]314,1,82,27*,-1,-1,0,RTF Ca inh conf=5
CC12CC[C@H]3[C@@H](CCC4(O)C[C@H](O)CCC34C=NNC(=O)c3ccc(O)cc3)C1(O)CCC2C1=CC(=O)OC1 (stereo not given in full),0,.,.,.,.,.,
CCOC(=O)[C@@H]1[C@@H]2NC(=S)N(C)[C@@]1(C)Oc1ccccc12,.,.,.,11,.,.,
O=c1c2ccccc2[se]n1-c1ccccc1,1,-36,-1,1,-6,4.0*,Cmpd fluor yeast=96;Mdr1 pump inh=1;Cdr2 pump inh=107;Cdr1 pump inh=0
Clc1ccc(C(c2ccc(Cl)cc2)n2cc[n+](CC(OCc3ccc(Cl)cc3Cl)c3ccc(Cl)cc3Cl)c2)cc1 (stereo not given),10,-45,2,9,10,90*,Cmpd fluor yeast=94;Mdr1 pump inh=0;Cdr2 pump inh=+;Cdr1 pump inh=0
SMILES,UCH37 inh,Mot1-301 SUMO,RTF Ca sens inh,ARNT-TACC3 inh,cardiac RTF act,Efflux pump mplx,others
Cc1cc(/C=C2\C(=O)NC(=O)N(c3ccc(Cl)cc3)C2=O)c(C)n1-c1sc2c(c1C#N)CCCC2,6,-4,-7,.,4,0.8*,Cmpd fluor yeast=108;Mdr1 pump inh=0;Cdr2 pump inh=104;Cdr1 pump inh=0
C[C@]12CCC3C(CCC4=CC(=NOCC(=O)NC(CCC(N)=O)C(=O)O)CC[C@@]43C)C1CCC2O (stereo not given in full),2,.,.,.,.,.,
CN1CCN(c2ccc(S(C)(=O)=O)cc2[N+](=O)[O-])CC1,4,9,-12,-2,0,0,
CC(C)NC(=O)N1[C@@H]2c3ccc(-c4cccc(C(=O)N(C)C)c4)c(=O)n3C[C@H]1[C@H](CO)[C@H]2C(=O)O,.,.,.,-4,.,.,
COC(=O)[C@H]1[C@H](CO)[C@H]2Cn3c(ccc(-c4ccccc4F)c3=O)[C@@H]1N2,.,.,.,0,.,.,
O=C(O)c1ccc([N+](=O)[O-])c([N+](=O)[O-])c1,1,.,0,0,-2,.,
CCC(C)N1C(=O)/C(=C\c2cc3c4c(c2)CCCN4CCC3)C(=O)NC1=S (stereo not given),2,-2,-14,6,3,0.7*,Cmpd fluor yeast=118;Mdr1 pump inh=0;Cdr2 pump inh=114;Cdr1 pump inh=0
CN(C)C1C(=O)C(C(N)=O)=C(O)C2(O)C(=O)C3=C(O)c4c(O)cccc4C(C)(O)C3C(O)C12 (stereo not given),-3,-4,30*,35,-8,0,RTF Ca inh conf=-4
Cc1ccc2c(c1)C1CN(C)CCC1N2C(=O)c1ccc(Br)o1 (stereo not given),3,-10,-18,2,2,0.6*,Cmpd fluor yeast=112;Mdr1 pump inh=1;Cdr2 pump inh=127;Cdr1 pump inh=0
NC(=N[N+](=O)[O-])N1CCN(C(=O)Oc2ccccc2)CC1,4,.,.,.,.,.,
